Experiments:
Format in all cases: functional
COLO 205 = experiment: Cytotoxicity against human COLO205 cells assessed as cell growth at 1 uM after 48 hrs by sulforhodamine B assay; details: COLO 205, 48 h, read-out: Activity
Procedure, shortened: (§1)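 NCI-60 five-dose screen. Cells were grown in RPMI 1640 with 5% FBS and 2 mM L-glutamine, plated at 5000–40,000 cells/well and preincubated for 24 h. Time-zero plates were TCA-fixed. DMSO-solubilized drug was added at five concentrations (10-fold or ½-log serial dilutions) for 48 h at 37 °C, 5% CO2. Cells were TCA-fixed, stained with 0.4% SRB and read at 515 nm. Percent growth used time-zero, control and test absorbances.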

U-251 = experiment: Cytotoxicity against human U251 cells assessed as cell growth at 10 uM; details: read-out: Activity
Procedure, shortened: (§2)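 NCI-60 screen: cells grown in RPMI 1640 with 5% FBS and 2 mM L-glutamine, plated at 5000–40,000 cells/well according to doubling time, and preincubated 24 h at 37 °C, 5% CO2. The single 10 µM dose (DMSO stock) was added, then incubated 48 h. Cells were TCA-fixed and stained with 0.4% SRB, read at 515 nm, and growth % calculated against time-zero and control plates.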

LOX IMVI = experiment: Cytotoxicity against human LOXIMVI cells assessed as cell growth at 100 nM after 48 hrs by sulforhodamine B assay; details: read-out: Activity
M14 = experiment: Cytotoxicity against human M14 cells assessed as cell growth at 10 uM; details: read-out: Activity; procedure, shortened: as §2
SN12C [1] = experiment: Cytotoxicity against human SN12C cells assessed as cell growth at 0.001 uM after 48 hrs by sulforhodamine B assay; details: read-out: Activity
EKVX [2] = experiment: Cytotoxicity against human EKVX cells assessed as cell growth at 100 nM after 48 hrs by sulforhodamine B assay; details: read-out: Activity
DU-145 [3] = experiment: Cytotoxicity against human DU145 cells assessed as cell growth at 100 nM after 48 hrs by sulforhodamine B assay; details: DU-145, 48 h, read-out: Activity
HOP-92 = experiment: Cytotoxicity against human HOP92 cells assessed as cell growth at 0.01 uM after 48 hrs by sulforhodamine B assay; details: HOP-92, 48 h, read-out: Activity
[4] = Cytotoxicity against human RPMI8266 cells assessed as cell growth at 100 nM after 48 hrs by sulforhodamine B assay; details: read-out: Activity
SK-MEL-5 = experiment: Cytotoxicity against human SK-MEL-5 cells assessed as cell growth at 10 uM after 48 hrs by sulforhodamine B assay; details: SK-MEL-5, 48 h, read-out: Activity
TK-10 = experiment: Cytotoxicity against human TK10 cells assessed as cell growth at 0.001 uM after 48 hrs by sulforhodamine B assay; details: TK-10, 48 h, read-out: Activity
SK-MEL-2 = experiment: Cytotoxicity against human SK-MEL-2 cells assessed as cell growth at 10 uM; details: read-out: Activity; procedure, shortened: as §2
SF-539 = experiment: Cytotoxicity against human SF539 cells assessed as cell growth at 100 nM after 48 hrs by sulforhodamine B assay; details: SF-539, 48 h, read-out: Activity
NCI-H522 = experiment: Cytotoxicity against human NCI-H522 cells assessed as cell growth at 0.001 uM after 48 hrs by sulforhodamine B assay; details: NCI-H522, 48 h, read-out: Activity
SF-268 = experiment: Cytotoxicity against human SF268 cells assessed as cell growth at 1 uM after 48 hrs by sulforhodamine B assay; details: SF-268, 48 h, read-out: Activity
OVCAR-4 [5] = experiment: Cytotoxicity against human OVCAR4 cells assessed as cell growth at 0.001 uM after 48 hrs by sulforhodamine B assay; details: OVCAR-4, 48 h, read-out: Activity
DU-145 [6] = experiment: Cytotoxicity against human DU145 cells assessed as cell growth at 1 uM after 48 hrs by sulforhodamine B assay; details: DU-145, 48 h, read-out: Activity
KM12 = experiment: Cytotoxicity against human KM12 cells assessed as cell growth at 1 uM after 48 hrs by sulforhodamine B assay; details: KM12, 48 h, read-out: Activity
OVCAR-4 [7] = experiment: Cytotoxicity against human OVCAR4 cells assessed as cell growth at 100 nM after 48 hrs by sulforhodamine B assay; details: OVCAR-4, 48 h, read-out: Activity
MDA-MB-468 = experiment: Cytotoxicity against human MDA-MB-468 cells assessed as cell growth at 10 uM; details: read-out: Activity; procedure, shortened: as §2
786-0 [8] = experiment: Cytotoxicity against human 786-0 cells assessed as cell growth at 100 nM after 48 hrs by sulforhodamine B assay; details: 786-0, 48 h, read-out: Activity; procedure, shortened: as §1
CAKI-1 [9] = experiment: Cytotoxicity against human Caki1 cells assessed as cell growth at 0.001 uM after 48 hrs by sulforhodamine B assay; details: CAKI-1, 48 h, read-out: Activity
HCC 2998 = experiment: Cytotoxicity against human HCC2998 cells assessed as cell growth at 0.001 uM after 48 hrs by sulforhodamine B assay; details: HCC 2998, 48 h, read-out: Activity
[10] = Cytotoxicity against human RPMI8266 cells assessed as cell growth at 0.01 uM after 48 hrs by sulforhodamine B assay; details: read-out: Activity
MDA-MB-231 = experiment: Growth inhibition of human MDA-MB-231 cells after 48 hrs by sulforhodamine B assay; details: MDA-MB-231, 48 h
Procedure, shortened: (§3)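 NCI 60-cell screen, five-dose mode. Cells grown in RPMI 1640 with 5% FBS and 2 mM L-glutamine and plated at 5000-40,000 cells/well according to doubling time. After 24 h preincubation, a Tz plate was TCA-fixed. Five concentrations (10-fold or 1/2 log dilutions) were applied for 48 h at 37 °C. SRB staining read at 515 nm. IC50 taken from [(Ti-Tz)/(C-Tz)]×100 = 50.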

CAKI-1 [11] = experiment: Cytotoxicity against human Caki1 cells assessed as cell growth at 0.01 uM after 48 hrs by sulforhodamine B assay; details: CAKI-1, 48 h, read-out: Activity
SN12C [12] = experiment: Cytotoxicity against human SN12C cells assessed as cell growth at 10 uM after 48 hrs by sulforhodamine B assay; details: read-out: Activity
786-0 [13] = experiment: Cytotoxicity against human 786-0 cells assessed as cell growth at 0.001 uM after 48 hrs by sulforhodamine B assay; details: 786-0, 48 h, read-out: Activity; procedure, shortened: as §1
OVCAR-3 [14] = experiment: Cytotoxicity against human OVCAR-3 cells assessed as cell growth at 0.001 uM after 48 hrs by sulforhodamine B assay; details: OVCAR-3, 48 h, read-out: Activity
UACC-62 = experiment: Cytotoxicity against human UACC62 cells assessed as cell growth at 10 uM; details: read-out: Activity; procedure, shortened: as §2
EKVX [15] = experiment: Growth inhibition of human EKVX cells after 48 hrs by sulforhodamine B assay; details: for CC50: read-out: LC50 (the source's name)
Procedure, shortened: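 NCI five-dose SRB assay in RPMI 1640 with 5% FBS and 2 mM L-glutamine. Cells were preincubated 24 h, then exposed 48 h at 37 °C to five concentrations (10-fold or half-log serial dilutions from DMSO stocks). TCA fixation, SRB staining, and absorbance at 515 nm followed. IC50 was taken where [(Ti−Tz)/(C−Tz)]×100 = 50, with Tz as time-zero cell density.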

OVCAR-3 [16] = experiment: Growth inhibition of human OVCAR-3 cells after 48 hrs by sulforhodamine B assay; details: OVCAR-3, 48 h; for CC50: read-out: LC50 (the source's name); procedure, shortened: as §3

SMILES	growth at 1 µM (COLO 205) [%]	growth at 10 µM (U-251) [%]	growth at 0.1 µM (LOX IMVI) [%]	growth at 10 µM (M14) [%]	growth at 0.001 µM (SN12C [1]) [%]	growth at 0.1 µM (EKVX [2]) [%]	growth at 0.1 µM (DU-145 [3]) [%]	growth at 0.01 µM (HOP-92) [%]	growth at 0.1 µM [4] [%]	growth at 10 µM (SK-MEL-5) [%]	growth at 0.001 µM (TK-10) [%]	growth at 10 µM (SK-MEL-2) [%]	growth at 0.1 µM (SF-539) [%]	growth at 0.001 µM (NCI-H522) [%]	growth at 1 µM (SF-268) [%]	growth at 0.001 µM (OVCAR-4 [5]) [%]	growth at 1 µM (DU-145 [6]) [%]	growth at 1 µM (KM12) [%]	growth at 0.1 µM (OVCAR-4 [7]) [%]	growth at 10 µM (MDA-MB-468) [%]	other results
COc1cc(C)cc(-c2c(-c3ccnc(-c4ccc(C(C)=O)cc4)c3)cnn2CC#N)c1	-78	84.7	85	50.5	94	91	89	69	88	-35	103	73.7	92	86	15	102	16	9	105	26	growth at 0.1 µM (786-0 [8]): 88%; growth at 0.001 µM (CAKI-1 [9]): 104%; growth at 0.001 µM (HCC 2998): 95%; growth at 0.01 µM [10]: 94%; GI50 (MDA-MB-231): 3.63 µM; LC50 (MDA-MB-231): > 100 µM; TGI (MDA-MB-231): > 100 µM; growth at 0.01 µM (CAKI-1 [11]): 97%; growth at 10 µM (SN12C [12]): 34%; growth at 0.001 µM (786-0 [13]): 102%; growth at 0.001 µM (OVCAR-3 [14]): 103%; growth at 10 µM (UACC-62): 49.6%; GI50 (EKVX [15]): 5.8 µM; TGI (EKVX [15]): > 100 µM; CC50 (EKVX [15]): > 100 µM; GI50 (OVCAR-3 [16]): 2.61 µM; TGI (OVCAR-3 [16]): 8.05 µM; CC50 (OVCAR-3 [16]): > 100 µM
Cc1cc(O)cc(-c2nn(CC#N)cc2-c2ccnc(-c3ccc(Oc4ccccc4)cc3)c2)c1	-94	47.5	103	55.1	94	77	86	59	88	-100	91	73.9	92	83	22	110	-14	-39	106	6.32	growth at 0.1 µM (786-0 [8]): 91%; growth at 0.001 µM (CAKI-1 [9]): 101%; growth at 0.001 µM (HCC 2998): 96%; growth at 0.01 µM [10]: 100%; GI50 (MDA-MB-231): 2.28 µM; LC50 (MDA-MB-231): 57.7 µM; TGI (MDA-MB-231): 7.33 µM; growth at 0.01 µM (CAKI-1 [11]): 90%; growth at 10 µM (SN12C [12]): -87%; growth at 0.001 µM (786-0 [13]): 98%; growth at 0.001 µM (OVCAR-3 [14]): 92%; growth at 10 µM (UACC-62): 68.1%; GI50 (EKVX [15]): 2.16 µM; TGI (EKVX [15]): 8.95 µM; CC50 (EKVX [15]): > 100 µM; GI50 (OVCAR-3 [16]): 1.88 µM; TGI (OVCAR-3 [16]): 3.95 µM; CC50 (OVCAR-3 [16]): 8.29 µM

— ChEMBL document CHEMBL1165950, “Design and synthesis of new potent anticancer pyrazoles with high FLT3 kinase inhibitory selectivity” (Bioorg Med Chem, 2010)
